Reference: ChEMBL document CHEMBL4257478, “Design, synthesis and evaluation of (R)-3-(7-(methyl(7H-pyrrolo[2,3-d]pyrimidin-4-yl)amino)-5-azaspiro[2.4]heptan-5-yl)-3-oxopropanenitrile as a JAK1-selective inhibitor” (Medchemcomm, 2018)
The source made the active and inactive calls. The rule behind the calls is not given here.

How the values were obtained:
Rattus norvegicus [1] = test: AUC (0 to t) in Sprague-Dawley rat at 5 mg/kg, iv after 0.08 to 24 hrs by LC-MS/MS method; format: ADME, organism-based; set-up: time upper 24 hr, time lower 0.08 hr, dose 5 mg/kg, route intravenous; conditions: in vivo
In short: (§1)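 Male Sprague Dawley rats, 7-8 weeks old, n=4 per group. IV dose 5 mg/kg free base in 10% ethanol/90% PEG400; oral dose 10 mg/kg as corn oil suspension after 16 h fast. Blood taken 0.08-24 h (IV) or 0.25-24 h (PO). Plasma diluted in acetonitrile with internal standard, analysed by LC-MS/MS, parameters by non-compartmental analysis.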

Rattus norvegicus [2] = test: AUC (0 to infinity) in Sprague-Dawley rat at 5 mg/kg, iv after 0.08 to 24 hrs by LC-MS/MS method; format: ADME, organism-based; set-up: dose 5 mg/kg, time infinity, route intravenous; conditions: in vivo; in short: as §1
Rattus norvegicus [3] = test: AUC (0 to t) in Sprague-Dawley rat at 10 mg/kg, po after 0.25 to 24 hrs by LC-MS/MS method; format: ADME, organism-based; set-up: time lower 0.25 hr, dose 10 mg/kg, time upper 24 hr, route oral; conditions: in vivo; in short: as §1
[4] = Cmax in Sprague-Dawley rat at 10 mg/kg, po after 0.25 to 24 hrs by LC-MS/MS method; format: ADME, organism-based; set-up: dose 10 mg/kg, route oral; conditions: in vivo; in short: as §1
[5] = Tmax in Sprague-Dawley rat at 10 mg/kg, po after 0.25 to 24 hrs by LC-MS/MS method; format: ADME, organism-based; conditions: in vivo
In short: (§2)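 Male Sprague Dawley rats, 7–8 weeks old, n=4, fasted 16 h. Free base given at 10 mg/kg po as a corn oil suspension (5 mL/kg); a 5 mg/kg iv arm used 10% ethanol/90% PEG400. Plasma sampled 0.25–24 h, acetonitrile-precipitated with internal standard, and measured by LC-MS/MS. Parameters derived by non-compartmental analysis.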

[6] = MRT in Sprague-Dawley rat at 5 mg/kg, iv after 0.08 to 24 hrs by LC-MS/MS method; format: ADME, organism-based; conditions: in vivo; in short: as §1
[7] = MRT in Sprague-Dawley rat at 10 mg/kg, po after 0.25 to 24 hrs by LC-MS/MS method; format: ADME, organism-based; conditions: in vivo; in short: as §1
[8] = Half life in Sprague-Dawley rat at 10 mg/kg, po after 0.25 to 24 hrs by LC-MS/MS method; format: ADME, organism-based; conditions: in vivo; in short: as §1
Rattus norvegicus [9] = test: AUC (0 to infinity) in Sprague-Dawley rat at 10 mg/kg, po after 0.25 to 24 hrs by LC-MS/MS method; format: ADME, organism-based; set-up: dose 10 mg/kg, route oral, time infinity; conditions: in vivo; in short: as §1
[10] = Half life in Sprague-Dawley rat at 5 mg/kg, iv after 0.08 to 24 hrs by LC-MS/MS method; format: ADME, organism-based; conditions: in vivo; in short: as §1
[11] = Oral bioavailability in Sprague-Dawley rat at 10 mg/kg after 0.25 to 24 hrs by LC-MS/MS method; format: ADME, organism-based; conditions: in vivo; in short: as §2
Mus musculus [12] = test: Antiarthritic activity in collagen-induced DBA1/J mouse arthritis model assessed as decrease in paw volume at 100 mg/kg, po qd measured on day 1 and 15 by plethysmometer
Mus musculus [13] = test: Antiarthritic activity in collagen-induced DBA1/J mouse arthritis model assessed as decrease in serum TNF-alpha levels at 100 mg/kg, po qd measured on day 19 by ELISA; format: functional, organism-based
In short: (§3)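 Male DBA1/J mice, 6 weeks old, immunized s.c. at the tail base with type II collagen (2 mg/mL) in complete Freund's adjuvant (1:1, 0.1 mL), then boosted at day 21 with collagen in incomplete Freund's adjuvant. Clinical scores taken twice weekly for 18 days; serum IL-6 and TNF-α measured after autopsy; right hind ankle assessed by histopathology and by micro-CT for bone surface/volume.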

Mus musculus [14] = test: Antiarthritic activity in collagen-induced DBA1/J mouse arthritis model assessed as decrease in articular surface cartilage thickness in right hind ankle joints at 100 mg/kg, po qd measured on day 19 by hematoxylin-eosin staining-based assay; format: functional, organism-based; in short: as §3
Mus musculus [15] = test: Antiarthritic activity in collagen-induced DBA1/J mouse arthritis model assessed as decrease in ratio of bone surface to bone volume of right hind ankle joint at 100 mg/kg, po qd measured on day 19 by micro-CT analysis; format: functional, organism-based; in short: as §3
Rattus norvegicus [16] = test: Antiarthritic activity in adjuvant-induced SPF LEW/SsNSlc rat arthritis model assessed as decrease in clinical arthritis score at 20 mg/kg, po qd measured on day 14; format: functional, organism-based
In short: (§4)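 Lewis rats were 10 weeks old after 2 weeks acclimation. Immunized s.c. at the tail base with 0.1 mL complete Freund's adjuvant containing 10 mg/mL heat-killed mycobacterium. From day 12 post-immunization (day 1), n=10 per group, oral dosing once daily for 14 days, vehicle corn oil. Clinical score and hind paw measured twice weekly.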

Mus musculus [17] = test: Antiarthritic activity in collagen-induced DBA1/J mouse arthritis model assessed as decrease in clinical arthritis score at 100 mg/kg, po qd measured twice weekly for 18 days; format: functional, organism-based; in short: as §3
Mus musculus [18] = test: Antiarthritic activity in collagen-induced DBA1/J mouse arthritis model assessed as decrease in infiltration of inflammatory cells in right hind ankle joints at 100 mg/kg, po qd measured on day 19 by hematoxylin-eosin staining-based assay; format: functional, organism-based; in short: as §3
Mus musculus [19] = test: Antiarthritic activity in collagen-induced DBA1/J mouse arthritis model assessed as decrease in serum IL-6 levels at 100 mg/kg, po qd measured on day 19 by ELISA; format: functional, organism-based; in short: as §3
Mus musculus [20] = test: Antiarthritic activity in collagen-induced DBA1/J mouse arthritis model assessed as decrease in right hind ankle joint thickness at 100 mg/kg, po qd measured on day 19 by hematoxylin-eosin staining-based assay; format: functional, organism-based; in short: as §3
Rattus norvegicus [21] = test: Antiarthritic activity in adjuvant-induced SPF LEW/SsNSlc rat arthritis model assessed as paw thickness at 20 mg/kg, po qd measured on day 14; format: functional; in short: as §4

Row | Compound | AUCt (Rattus norvegicus [1]) | AUC (Rattus norvegicus [2]) | AUCt (Rattus norvegicus [3]) | Cmax [4] | Tmax [5] | MRT [6] | MRT [7] | half-life [8] | AUC (Rattus norvegicus [9]) | half-life [10] | bioavailability [11] | further results
1 | CN(c1ncnc2[nH]ccc12)[C@H]1CN(C(=O)CC#N)CC12CC2.O=C(O)C(O)C(O)C(=O)O | 1400 ng·h/mL | 1400 ng·h/mL | 1900 ng·h/mL | 1000 ng/mL | 24 min | 54 min | 90 min | 60 min | 1900 ng·h/mL | 60 min | 68% | –
2 | CN(c1ncnc2[nH]ccc12)[C@H]1CN(C(=O)CC#N)CC12CC2.Cl | 1800 ng·h/mL | 1900 ng·h/mL | 2400 ng·h/mL | 1300 ng/mL | 24 min | 42 min | 96 min | 66 min | 2400 ng·h/mL | 36 min | 65% | –
3 | O=C(Nc1nc2cccc(-c3ccc(CN4CCS(=O)(=O)CC4)cc3)n2n1)C1CC1 [FILGOTINIB] | – | – | – | – | – | – | – | – | – | – | – | Activity (Mus musculus [12]): Active; Activity (Mus musculus [13]): Active; Activity (Mus musculus [14]): Active; Activity (Mus musculus [15]): Active; Activity (Rattus norvegicus [16]): Active; Activity (Mus musculus [17]): Active; Activity (Mus musculus [18]): Active; Activity (Mus musculus [19]): Active; Activity (Mus musculus [20]): Active; Activity (Rattus norvegicus [21]): 10.32 mm
